miR-122 sensor – blocks miR-122 activity in Huh7 sensor cells | Huh7 miR-122 Renilla luciferase sensor, 48 h; neutral wells = 0, positive control = 100 | activation (reporter increase), % at 12.5 µM | 340,000 compounds, 0.3% hits;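 active means mean replicate activation score at least 90 and every replicate individually at or above 90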;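 further: higher luciferase means less miR-122 activity so hits act as miR-122 inhibitors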
PglD inh – inhibitors of Campylobacter jejuni PglD acetyltransferase. purified PglD enzyme, DTNB colorimetric CoA detection. inhibition, % at 12.5 µM. 360,000 compounds, 0.098% hits. AID 602405; in the data active means inhibition above about 16%, passing the limit was not always enough
Cneo AK release – causes C. neoformans cell lysis; adenylate kinase release luminescence, 4 h; normalised: neutral wells 0, clomiphene wells 100; lysis activity, % at 15 µM; 360,000 compounds, 0.2% hits;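 active means mean lysis activity across replicates of at least 80%, whatever share of replicates individually reach that level; inactive means mean lysis activity below 80%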
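Material: C. neoformans cells; Schedule: 4 h static compound exposure, 37 °C, read 1 h post-reagent; Measured by: adenylate kinase release luminescence; Read-out: signal increase indicating cell lysis; Controls: Clomiphene as positive lysis control.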
PvdQ acylase – blocks Pseudomonas aeruginosa PvdQ acylase activity | purified PvdQ acylase, fluorescence plate reader | inhibition, % at 10 µM | 340,000 compounds, 0.063% hits; in the data active means inhibition above about 30%, passing the limit was not always enough;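 further: 0% = vehicle neutral wells and 100% = reference inhibitor wells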
ERp5 inh – blocks human ERp5 reductase activity on insulin; Q15084; ERp5 insulin aggregation, absorbance 650 nm, 90 min; inhibition, % at 9.99 µM; 350,000 compounds, 0.05% hits;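 active means mean replicate inhibition above about 25%, with every replicate also reaching it, limit read from the data, passing the limit was not always enough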
Target sequence (Q15084 whole entry, looked up): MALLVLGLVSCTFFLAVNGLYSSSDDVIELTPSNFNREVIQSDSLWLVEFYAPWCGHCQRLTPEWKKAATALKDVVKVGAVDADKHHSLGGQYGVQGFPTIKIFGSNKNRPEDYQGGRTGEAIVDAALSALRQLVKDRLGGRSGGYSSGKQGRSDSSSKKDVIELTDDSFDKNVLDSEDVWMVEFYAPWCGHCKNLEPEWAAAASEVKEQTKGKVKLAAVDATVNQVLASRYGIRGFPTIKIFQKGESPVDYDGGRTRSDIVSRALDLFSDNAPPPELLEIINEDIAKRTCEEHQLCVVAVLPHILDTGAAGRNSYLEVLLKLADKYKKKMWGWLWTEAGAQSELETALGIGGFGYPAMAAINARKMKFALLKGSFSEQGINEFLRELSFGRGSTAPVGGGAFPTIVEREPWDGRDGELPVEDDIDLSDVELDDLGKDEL
PDI inh – inhibitors of human protein disulfide isomerase; inhibition, % at 10 µM; PDI insulin aggregation turbidity, A650, 90 min; AID 588391; 350,000 compounds, 0.052% hits; P07237;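 active means mean inhibition across replicates of 30% or more, whatever share of single replicates reach that level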
* hit, by the source's call; ? = inconclusive; . = not tested or not shown; [ ] = dose if it differs, or a comment. Shown are actives, neighbours in structure and some others; about 0.58% of the full set was active somewhere.

SMILES	miR-122 sensor	PglD inh	Cneo AK release	PvdQ acylase	ERp5 inh	PDI inh
CO[C@H]1CN(C)C(=O)c2cc(NC(=O)NC3CCCCC3)ccc2OC[C@@H](C)N(CCc2ccccc2)C[C@@H]1C	.	7	-4	.	2	.
O=C(C[C@@H]1CC[C@H](NC(=O)C2CC2)[C@H](CO)O1)Nc1nccs1	.	10	-5	.	0	.
CO[C@H]1CN(C)C(=O)c2cc(NC(=O)C3CC3)ccc2OC[C@H](C)N(C(=O)c2ccccn2)C[C@H]1C	-13[16.7 µM]	.	.	.	.	.
COc1ccc(S(=O)(=O)N(C)C[C@H]2Oc3cc(C#CC4CC4)ccc3S(=O)(=O)N([C@H](C)CO)C[C@H]2C)cc1	135*[16.7 µM]	-28	54	.	2	.
CC=Cc1ccc2n(c1=O)C[C@@H]1[C@@H](CO)[C@H](C(=O)N3CCCCC3)N(Cc3ccccc3)[C@H]21 (mixture of isomers)	41[16.7 µM]	2	106*	.	-1	.
CSc1ccc(S(=O)(=O)NC2CCCCCC2)cc1	103*	-3	16	-10	.	-6
COc1ccccc1-c1ccc([C@H]2[C@H](C#N)N(C(=O)C3CC3)[C@H]2CO)cc1	.	4	81*	.	?	.
COc1ccc(NC(=O)N(C)C[C@@H]2OCCCC[C@@H](C)Oc3ccc(NC(=O)c4ccccc4)cc3C(=O)N([C@@H](C)CO)C[C@@H]2C)cc1	.	.	.	.	-2	.
O=C(NCCSc1ccccn1)c1ccc(Cl)cc1	3	-4	-1	-2	-1	11
COC(=O)c1noc(-c2ccc(OC)cc2)n1	-8	.	6	71*	.	21
OC[C@H]1[C@H](c2ccc(-c3ccccc3)cc2)[C@H]2CN(CCC(F)(F)F)CCCCN21	1[16.7 µM]	0	2	.	-4	.
O=C(C1CC1)N1C[C@H]2[C@@H](c3ccccc31)[C@@H](CO)N2C(=O)Nc1cccc(F)c1	30[16.7 µM]	-1	49	.	-4	.
CCOC(=O)Nc1sc(C)nc1-c1ccccc1	.	3	1	-12	-3	-2
O=C(NC(=S)Nc1ccc(Br)cc1)C1CCCCC1	0	-2	-2	-10	3	-5
COc1ccc(Cl)cc1N(CC(=O)N(C)C)S(=O)(=O)c1ccc(C)c([N+](=O)[O-])c1	101*	-1	4	-12	0	3
C[C@H](CO)N1C[C@H](C)[C@H](CN(C)Cc2ccccc2F)Oc2cc(C3=CCCC3)ccc2S1(=O)=O	-27[16.7 µM]	-1	101*	.	-2	.
Cc1ccc(C(=O)C=Cc2ccc3c(c2)OCO3)c(C)c1	.	.	.	.	10	13
CNC(=O)C[C@H]1CC[C@@H]2[C@H](COc3ccc(NC(=O)c4ccccc4OC)cc3C(=O)N2C)O1	-42[16.7 µM]	-1	-5	.	1	.
COc1ccccc1-c1ccc([C@H]2[C@@H](C#N)N(C(=O)C3CC3)[C@@H]2CO)cc1	.	2	87*	.	4	.
Cc1ccc(S(=O)(=O)N2CCC3(CC2)OCCN3S(=O)(=O)c2cccs2)cc1	?	8	-2	-11	-2	-4
COc1ccc(NS(=O)(=O)c2cc(Br)cc3c2N(C(C)=O)CC3)cc1	189*	3	-1	-7	3	-6
COC(=O)C[C@@H]1CC[C@@H]2[C@@H](COc3ccc(NC(=O)NC(C)C)cc3C(=O)N2C)O1	-17[16.7 µM]	-2	4	.	-3	.
Cc1ccc(S(=O)(=O)Nc2ccc3c(c2)C(=O)N([C@@H](C)CO)C[C@H](C)[C@H](CN(C)S(=O)(=O)c2ccc(Cl)cc2)OCCCC[C@@H](C)O3)cc1	10[16.7 µM]	5	103*	.	.	.
CNC[C@H]1OCCCC[C@H](C)Oc2ccc(NC(=O)NC(C)C)cc2C(=O)N([C@H](C)CO)C[C@@H]1C	-2[16.7 µM]	-1	1	.	2	.
C/C=C/c1ccc([C@H]2[C@@H](C#N)N(S(=O)(=O)c3cccc(F)c3)[C@H]2CO)cc1	.	4	91*	.	1	.
SMILES	miR-122 sensor	PglD inh	Cneo AK release	PvdQ acylase	ERp5 inh	PDI inh
Cc1ccc([C@H]2N[C@]3(CCCN(Cc4ccc(Cl)cc4)C3=O)[C@H]3C(=O)N(C)C(=O)[C@@H]23)cc1	-3	-3	1	.	26*	-15
CO[C@H](CN(C)Cc1ccc2c(c1)OCO2)[C@@H](C)CN(C(=O)c1ccccc1)[C@@H](C)CO	.	-1	104*	.	0	.
CC(C)NC(=O)N[C@H]1CC[C@@H](CCNC(=O)C2CC2)O[C@@H]1CO	.	2	93*	.	4	.
COc1ccc(S(=O)(=O)N(C)C[C@@H]2Oc3ccc(NC(=O)c4ccncc4)cc3C(=O)N([C@H](C)CO)C[C@@H]2C)cc1	21[16.7 µM]	-3	1	.	64*	.
O=S1(=O)c2ccc(Br)cc2N2CCC[C@H]2CN1Cc1ccccc1	140*	-1	-1	1	-5	-9
Cc1ccccc1N(C(=O)CCCC(=O)Nc1ccccn1)C(C(=O)NC1CCCC1)c1ccc(O)cc1 (configuration not stated)	132*	1	2	-15	1	1
COc1ccccc1-c1ccc([C@H]2[C@@H](C#N)N(C(=O)C3CC3)[C@H]2CO)cc1	.	0	4	.	?	.
CC(=O)Oc1ccc(C2OC(=O)c3ccccc3N2C(C)=O)cc1 (configuration not stated)	-18	6	-1	-2	.	32*
S=C(Nc1ccccc1)N1CCN(c2ccccn2)CC1	.	.	.	2	1	-3
COc1ccc(CN(CCC(c2ccccc2)c2ccc(OC(C)C)cc2)C(=O)CCl)cc1OC (configuration not stated)	.	-2	-7	-7	.	86*
CC(C)NC(=O)N(C)C[C@@H]1OCCCC[C@@H](C)Oc2ccc(NC(=O)c3ccccc3)cc2C(=O)N([C@H](C)CO)C[C@H]1C	-13[16.7 µM]	3	103*	.	5	.

Assay outcomes as filed in PubChem.
